{"data": "Assay results of several laboratories", "target": "Maternal embryonic leucine zipper kinase (MELK, Homo sapiens, UniProt Q14680)", "note": "Each line is one published result; the experiments were not run side by side."}
{"SMILES": "COc1ncc2cc3ccccc3nc2c1C#N", "observed": "cell-free assay", "method": "competition with immobilised ligand", "concentration": "5 µM", "remaining binding": "83%"}
{"SMILES": "O=C(NCCCN1CCOCC1)c1ccc(Nc2nccc(-c3cc4ccccc4s3)n2)cc1", "observed": "binding", "method": "competition with immobilised ligand", "concentration": "1 µM", "remaining binding": "100%"}
{"SMILES": "CCC(=O)N[C@@H]1CC[C@H](C(=O)N(C)c2ccc(-c3nc4ccccc4o3)cc2)C1", "observed": "cell-free assay", "method": "competition with immobilised ligand", "concentration": "1 µM", "remaining binding": "100%"}
{"SMILES": "O=C(NCC1CCOCC1)c1n[nH]cc1NC(=O)c1c(F)cccc1F", "observed": "binding", "method": "competition with immobilised ligand", "concentration": "1 µM", "remaining binding": "69%"}
{"SMILES": "N[C@H]1CCN(c2nccc(-c3cnn4ncccc34)n2)C1", "observed": "binding", "concentration": "1 µM", "remaining binding": "69%"}
{"SMILES": "FC(F)(F)Oc1cccc(-c2cnc3ccc(-c4ccncc4)nn23)c1", "observed": "cell-free assay", "method": "competition with immobilised ligand", "concentration": "5 µM", "remaining binding": "56%"}
{"SMILES": "COc1ccc2c(c1)O[C@@H](c1ccc(OC)c(OC)c1)C[C@H]2NC(=O)C1(c2ccc3c(c2)OC(F)(F)O3)CC1", "observed": "cell-free assay", "method": "competition with immobilised ligand", "concentration": "1 µM", "remaining binding": "65%"}
{"SMILES": "O=C(c1ccc(Nc2nccc(-c3cc4ccccc4s3)n2)cc1)N1CCC(N2CCCC2)CC1", "observed": "binding", "method": "competition with immobilised ligand", "concentration": "1 µM", "remaining binding": "100%"}
{"SMILES": "F[C@@H]1CCN(c2nccc(-c3cnn4ncccc34)n2)C1", "observed": "binding", "concentration": "1 µM", "remaining binding": "100%"}
{"SMILES": "CC(=O)C1=C(C)N(c2cccc(C(F)(F)F)c2)C(=O)N[C@@H]1c1ccc(C#N)nc1", "observed": "cell-free assay", "method": "competition with immobilised ligand", "concentration": "1 µM", "remaining binding": "88.2%"}
{"SMILES": "c1cnn2ncc(-c3ccnc(N4CCC45COC5)n3)c2c1", "observed": "binding", "concentration": "1 µM", "remaining binding": "52%"}
{"SMILES": "CNC(=O)Nc1ccc2c(c1)CC[C@@]21OC(=O)N(CC(=O)N(Cc2ccc(F)cc2)[C@@H](C)C(F)(F)F)C1=O", "observed": "cell-free assay", "method": "competition with immobilised ligand", "concentration": "1 µM", "remaining binding": "91%"}
{"SMILES": "C[C@@H]1CCN(c2nccc(-c3cnn4ncccc34)n2)C1", "observed": "binding", "concentration": "1 µM", "remaining binding": "48%"}
{"SMILES": "COc1cnc(Nc2cccc(S(N)(=O)=O)c2)nc1N1CCN(c2ccccc2)CC1", "observed": "binding", "method": "competition with immobilised ligand", "concentration": "1 µM", "remaining binding": "88%"}
{"SMILES": "COc1ccnn2ncc(-c3ccnc(N(C)C)n3)c12", "observed": "binding", "concentration": "1 µM", "remaining binding": "100%"}
{"SMILES": "CC(=O)N1CCC(c2ccc(C(=O)NC3=NCCN3)cc2C(F)(F)F)CC1", "observed": "cell-free assay", "method": "competition with immobilised ligand", "concentration": "1 µM", "remaining binding": "100%"}
{"SMILES": "COc1cnc(Nc2cccc(S(N)(=O)=O)c2)nc1N1CCN(c2ccccc2)C(=O)C1", "observed": "binding", "method": "competition with immobilised ligand", "concentration": "1 µM", "remaining binding": "100%"}
{"SMILES": "C=CC(=O)N1CCC(C(=O)NCC(=O)N2CCN(c3nc(-c4cnc(N)nc4C(F)F)nc(N4CCOCC4)n3)CC2)CC1", "observed": "binding", "method": "competition with immobilised ligand", "concentration": "1 µM", "remaining binding": "100%"}
{"SMILES": "CN(CCCC(F)(F)F)c1nccc(-c2cnn3ncccc23)n1", "observed": "binding", "concentration": "1 µM", "remaining binding": "94%"}
{"SMILES": "O=C(c1ccc(Nc2ncc(Cl)c(-c3cc4ccccc4s3)n2)cc1)N1CCC(N2CCCC2)CC1", "observed": "binding", "method": "competition with immobilised ligand", "concentration": "1 µM", "remaining binding": "64%"}
{"SMILES": "O=S(=O)(NC1CCC(c2cc(F)ccc2F)(S(=O)(=O)c2ccc(Cl)cc2)CC1)C(F)(F)F (stereo not shown)", "observed": "cell-free assay", "method": "competition with immobilised ligand", "concentration": "1 µM", "remaining binding": "69%"}
{"SMILES": "CN(C)c1nccc(-c2cnn3ncccc23)n1", "observed": "binding", "concentration": "1 µM", "remaining binding": "71%"}
